Holding throughout (type): functional, cell-based
Assay [1] has as its system MDA-MB-231. Nature of the assay: Cytotoxicity against human MDA-MB-231 cells assessed as cell viability after 72 hrs by commercial absorbance assay. The conditions noted are these: MDA-MB-231, 72 h. Summed up: (§1)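 Cells from ATCC grown at 37°C, 5% CO₂ in RPMI 1640 with 10% FBS, penicillin 100 units/mL and streptomycin 100 µg/mL. Log-phase cells were trypsinized, washed twice, seeded at 5,000/well and incubated overnight. Samples in DMSO were added at 20, 4, 0.8, 0.16 and 0.032 µM (0.5% DMSO) for 72 h at 37°C. Viability was read by CellTiter 96 AQueous One absorbance; IC₅₀ relative to DMSO control.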

The test system of assay [2] is OVCAR-3. Kind of assay: Cytotoxicity against human OVCAR3 cells assessed as cell viability after 72 hrs by commercial absorbance assay. The conditions noted are these: OVCAR-3, 72 h. Summed up: as §1
In assay [3] the test system is MDA-MB-435. Kind of assay: Cytotoxicity against human MDA-MB-435 cells assessed as cell viability after 72 hrs by commercial absorbance assay. As to conditions: MDA-MB-435, 72 h. Summed up:
as §1

Regarding `C[C@]12C(=O)O[C@@H]3C[C@@H]4[C@@H](CCC5=CC(=O)O[C@@H]54)C4(CCC1(O)OC4)[C@@H]32` (stereo partly specified), the half-inhibitory concentration (IC50) in assay [1], in assay [2] and in assay [3] was more than 20 µM throughout.

With `C[C@]12C(=O)O[C@@H]3Cc4c(ccc5ccoc45)C4(CCC1(O)OC4)[C@@H]32` (stereo partly specified), the half-inhibitory concentration (IC50) – broadly, the midpoint of a concentration-inhibition curve – in assay [1] is more than 20 µM; in assay [2], 17.8 µM; in assay [3], more than 20 µM.

On to `CC[C@]1(O)C[C@@H]2CN(CCc3c([nH]c4ccccc34)[C@@](C(=O)OC)(c3cc4c(cc3OC)N(C)[C@H]3[C@@](O)(C(=O)OC)[C@H](OC(C)=O)[C@]5(CC)C=CCN6CC[C@]43[C@@H]65)C2)C1` [VINBLASTINE], for which the half-maximal inhibitory concentration (IC50) in assay [1] was determined as 0.00878 µM; in assay [2], 0.00182 µM; in assay [3], 0.00049 µM.

`COc1cc2c(c3occc13)C[C@H]1OC(=O)[C@]3(C)[C@H]1[C@@]21CO[C@](O)(C1)[C@H]3O`: the IC50 in assay [1], in assay [2] and in assay [3] was more than 20 µM throughout.

As for `C[C@@]12CC[C@@H]3C(=C[C@H]4OC(=O)[C@]5(C)[C@H]4[C@]34CCC5(O)OC4)[C@@H]1OC[C@H]2O`, the values for the half-inhibitory concentration (IC50) in assay [1], in assay [2] and in assay [3] were 3.74 µM, 4.12 µM and 1.65 µM, respectively.

With `COc1cc2c(c3occc13)C[C@H]1OC(=O)[C@]3(C)[C@H]1[C@@]21CO[C@](O)(C1)[C@@H]3O`, the IC50 in assay [1], in assay [2] and in assay [3] was more than 20 µM throughout.

Consider `C[C@]12C(=O)O[C@@H]3C[C@H]4C5=C(CC[C@H]4[C@@]4(CCC1(O)OC4)[C@@H]32)C(=O)CO5`, for which the IC50 worked out at 0.67 µM in assay [1], 1.05 µM in assay [2] and 0.66 µM in assay [3].

Regarding `C[C@@]12CC[C@@H]3C(=C[C@H]4OC(=O)[C@]5(C)[C@H]4[C@]34CCC5(O)OC4)[C@]1(O)OC[C@H]2O`, the IC50 came to 7.3 µM in assay [1], 7.55 µM in assay [2] and 1.25 µM in assay [3].

Consider `C[C@]12C(=O)O[C@@H]3C[C@@]4(O)c5occc5C(=O)C[C@H]4C4(CCC1(O)OC4)[C@@H]32` (stereo partly specified), for which the figures for the 50% inhibitory concentration (IC50) in assay [1], in assay [2] and in assay [3] were 8.94 µM, 10.5 µM and 6.16 µM, respectively.

As for `C[C@]12C(=O)O[C@@H]3C[C@H]4c5occc5C(=O)C[C@H]4C4(CCC1(O)OC4)[C@@H]32` (stereo partly specified), the IC50 in assay [1], in assay [2] and in assay [3] was more than 20 µM in each case.

On to `C[C@]12C(=O)O[C@@H]3C[C@H]4c5occc5C(=O)C[C@H]4[C@@]4(COC1(O)C[C@@H]4O)[C@@H]32`, for which the IC50 turned out to be 10.8 µM in assay [1], 18.7 µM in assay [2] and 6.44 µM in assay [3].

As for `COc1cc2c(c3occc13)C[C@H]1OC(=O)[C@]3(C)[C@H]1C21CCC3(O)OC1` (stereo partly specified), the 50% inhibitory concentration (IC50) in assay [1], in assay [2] and in assay [3] was more than 20 µM throughout.
